# Article PMC9476207 (ACS Omega, 2022)
# How the values were obtained:
# Assay in all cases: NCI-60 single-dose antiproliferative screen
# Assay type in all cases: cell-based
# HS 578T = settings: Homo sapiens, 48 h, read-out: growth percent
# How it was run: (§1)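 NCI-60 protocol. Lines were grown in RPMI 1640 with 5% FBS and 2 mM L-glutamine, plated and incubated 24 h at 37 °C; time-zero plates were TCA-fixed. The test compound was dissolved in DMSO, diluted in medium with 50 μg/mL gentamicin and given once at a final 10^-5 M (DMSO control) for 48 h. Cells were fixed with cold TCA (1 h, 4 °C) and stained with 0.4% SRB in 1% acetic acid for 10 min. Dye was dissolved in 10 mM Trizma base and read at 515 nm. Growth percent was calculated from time-zero, test and control ODs.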
# DU-145 = settings: Homo sapiens, DU-145, 48 h, read-out: growth percent
# How it was run: as §1
# UACC-257 = settings: Homo sapiens, UACC-257, 48 h, read-out: growth percent
# How it was run: (§2)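 Cells grown in RPMI 1640 with 5% FBS and 2 mM L-glutamine, plated and held 24 h at 37 °C; time-zero plates TCA-fixed. DMSO stocks were diluted in gentamicin-containing medium to a final 10^-5 M, with a DMSO-only control. Exposure 48 h, 5% CO2. Adherent cells TCA-fixed 1 h at 4 °C, stained with 0.4% SRB, solubilised in 10 mM Trizma base, read at 515 nm. Growth percent derived from ODtzero, ODtest and ODctrl.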
# CAKI-1 = settings: Homo sapiens, CAKI-1, 48 h, read-out: growth percent
# How it was run: as §1
# NCI-H23 = settings: Homo sapiens, NCI-H23, 48 h, read-out: growth percent
# How it was run: as §1
# SK-MEL-28 = settings: Homo sapiens, SK-MEL-28, 48 h, read-out: growth percent
# How it was run: as §2
# A549/ATCC = settings: Homo sapiens, A549, 48 h, read-out: growth percent
# How it was run: as §1
# K-562 = settings: Homo sapiens, K562, 48 h, read-out: growth percent
# How it was run: as §1
# M14 = settings: Homo sapiens, M14, 48 h, read-out: growth percent
# How it was run: as §1
# MDA-MB-435 = settings: Homo sapiens, MDA-MB-435, 48 h, read-out: growth percent
# How it was run: as §1
# SK-OV-3 = settings: Homo sapiens, SK-OV-3, 48 h, read-out: growth percent
# How it was run: as §2
# MALME-3M = settings: Homo sapiens, 48 h, read-out: growth percent
# How it was run: as §1
# OVCAR-8 = settings: Homo sapiens, OVCAR-8, 48 h, read-out: growth percent
# How it was run: as §1
# CCRF-CEM = settings: Homo sapiens, 48 h, read-out: growth percent
# How it was run: as §1
# SN12C = settings: Homo sapiens, 48 h, read-out: growth percent
# How it was run: as §2
# SNB-75 = settings: Homo sapiens, SNB-75, 48 h, read-out: growth percent
# How it was run: as §2
# SF-268 = settings: Homo sapiens, SF-268, 48 h, read-out: growth percent
# How it was run: as §1
# KM12 = settings: Homo sapiens, KM12, 48 h, read-out: growth percent
# How it was run: as §1
# TK-10 = settings: Homo sapiens, TK-10, 48 h, read-out: growth percent
# How it was run: as §2
# SK-MEL-2 = settings: Homo sapiens, SK-MEL-2, 48 h, read-out: growth percent
# How it was run: as §2
# T-47D = settings: Homo sapiens, T47D, 48 h, read-out: growth percent
# How it was run: as §2
# COLO205 = settings: Homo sapiens, COLO 205, 48 h, read-out: growth percent
# How it was run: as §1
# NCI-H226 = settings: Homo sapiens, NCI-H226, 48 h, read-out: growth percent
# How it was run: as §1
# OVCAR-5 = settings: Homo sapiens, OVCAR-5, 48 h, read-out: growth percent
# How it was run: as §1
# SK-MEL-5 = settings: Homo sapiens, SK-MEL-5, 48 h, read-out: growth percent
# How it was run: as §2
# UACC-62 = settings: Homo sapiens, UACC-62, 48 h, read-out: growth percent
# How it was run: as §2
# SF-539 = settings: Homo sapiens, SF-539, 48 h, read-out: growth percent
# How it was run: as §2
# OVCAR-4 = settings: Homo sapiens, OVCAR-4, 48 h, read-out: growth percent
# How it was run: as §1
# NCI-H522 = settings: Homo sapiens, NCI-H522, 48 h, read-out: growth percent
# How it was run: as §1
# HOP-62 = settings: Homo sapiens, HOP-62, 48 h, read-out: growth percent
# How it was run: as §1
# SR = settings: Homo sapiens, 48 h, read-out: growth percent
# How it was run: as §2
# NCI/ADR-RES = settings: Homo sapiens, 48 h, read-out: growth percent
# How it was run: as §1
# SW-620 = settings: Homo sapiens, SW-620, 48 h, read-out: growth percent
# How it was run: as §2
# RPMI-8226 = settings: Homo sapiens, RPMI-8226, 48 h, read-out: growth percent
# How it was run: as §1
# RXF 393 = settings: Homo sapiens, RXF 393, 48 h, read-out: growth percent
# How it was run: as §1
# HCC-2998 = settings: Homo sapiens, HCC 2998, 48 h, read-out: growth percent
# How it was run: as §1
SMILES,activity at 10 µM (HS 578T) [%],activity at 10 µM (DU-145) [%],activity at 10 µM (UACC-257) [%],activity at 10 µM (CAKI-1) [%],activity at 10 µM (NCI-H23) [%],activity at 10 µM (SK-MEL-28) [%],activity at 10 µM (A549/ATCC) [%],activity at 10 µM (K-562) [%],activity at 10 µM (M14) [%],activity at 10 µM (MDA-MB-435) [%],activity at 10 µM (SK-OV-3) [%],activity at 10 µM (MALME-3M) [%],activity at 10 µM (OVCAR-8) [%],activity at 10 µM (CCRF-CEM) [%],activity at 10 µM (SN12C) [%],activity at 10 µM (SNB-75) [%],activity at 10 µM (SF-268) [%],activity at 10 µM (KM12) [%],activity at 10 µM (TK-10) [%],activity at 10 µM (SK-MEL-2) [%],also measured
"COc1cc(CNC(=O)CCCC/C=C/C(C)C)ccc1OCc1cn(-c2cccc(Cl)c2)nn1 [14b, (E)-N-(4-((1-(3-Chlorophenyl)-1H-1,2,3-triazol-4-yl)methoxy)-3-methoxybenzyl)-8-methylnon-6-enamide]",74.8,95.9,90.1,79.6,87.2,106,82.9,84.9,94.1,98.6,78.8,98.7,57.2,87.3,84.2,75.8,82.5,98.6,106,86.7,activity at 10 µM (T-47D): 81.1%; activity at 10 µM (COLO205): 102%; activity at 10 µM (NCI-H226): 86.5%; activity at 10 µM (OVCAR-5): 99.8%; activity at 10 µM (SK-MEL-5): 91.2%; activity at 10 µM (UACC-62): 75%; activity at 10 µM (SF-539): 82%; activity at 10 µM (OVCAR-4): 67.2%; activity at 10 µM (NCI-H522): 69.2%; activity at 10 µM (HOP-62): 71.5%; activity at 10 µM (SR): 85.6%; activity at 10 µM (NCI/ADR-RES): 76.6%; activity at 10 µM (SW-620): 92.8%; activity at 10 µM (RPMI-8226): 86.3%; activity at 10 µM (RXF 393): 91%; activity at 10 µM (HCC-2998): 104%
"COc1cc(CNC(=O)CCCC/C=C/C(C)C)ccc1OCc1cn(-c2ccc(C)c(C)c2)nn1 [14p, (E)-N-(4-((1-(3,4-Dimethylphenyl)-1H-1,2,3-triazol-4-yl)methoxy)-3-methoxybenzyl)-8-methylnon-6-enamide]",90.7,108,81.9,94.3,74.9,112,82.2,74.6,93.5,104,98.6,107,83.3,75.5,88.4,91,94.6,97.5,109,90.3,activity at 10 µM (T-47D): 73.2%; activity at 10 µM (COLO205): 106%; activity at 10 µM (NCI-H226): 86.9%; activity at 10 µM (OVCAR-5): 107%; activity at 10 µM (SK-MEL-5): 81.5%; activity at 10 µM (UACC-62): 75.1%; activity at 10 µM (SF-539): 105%; activity at 10 µM (OVCAR-4): 84.9%; activity at 10 µM (NCI-H522): 80.7%; activity at 10 µM (HOP-62): 97.4%; activity at 10 µM (SR): 58.2%; activity at 10 µM (NCI/ADR-RES): 80.6%; activity at 10 µM (SW-620): 95.2%; activity at 10 µM (RPMI-8226): 67.3%; activity at 10 µM (RXF 393): 98.2%; activity at 10 µM (HCC-2998): 101%
"COc1cc(CNC(=O)CCCC/C=C/C(C)C)ccc1OCc1cn(-c2ccc(Cl)cc2)nn1 [14a, (E)-N-(4-((1-(4-Chlorophenyl)-1H-1,2,3-triazol-4-yl)methoxy)-3-methoxybenzyl)-8-methylnon-6-enamide]",90.3,98.9,91.6,89,78.7,106,85.3,66.7,90.6,99.3,91.6,97.8,79,72.4,80.2,76.4,84,95.6,99.3,102,activity at 10 µM (T-47D): 71%; activity at 10 µM (COLO205): 108%; activity at 10 µM (NCI-H226): 70.4%; activity at 10 µM (OVCAR-5): 100%; activity at 10 µM (SK-MEL-5): 77.6%; activity at 10 µM (UACC-62): 67.8%; activity at 10 µM (SF-539): 87.1%; activity at 10 µM (OVCAR-4): 82.6%; activity at 10 µM (NCI-H522): 65.7%; activity at 10 µM (HOP-62): 84%; activity at 10 µM (SR): 73.5%; activity at 10 µM (NCI/ADR-RES): 78.1%; activity at 10 µM (SW-620): 88.7%; activity at 10 µM (RPMI-8226): 60.8%; activity at 10 µM (RXF 393): 98%; activity at 10 µM (HCC-2998): 113%
"CCc1ccc(-n2cc(COc3ccc(CNC(=O)CCCC/C=C/C(C)C)cc3OC)nn2)cc1 [14o, (E)-N-(4-((1-(4-Ethylphenyl)-1H-1,2,3-triazol-4-yl)methoxy)-3-methoxybenzyl)-8-methylnon-6-enamide]",78,93.8,86.4,77.4,89.5,115,88.3,78.6,99.8,107,102,108,91.1,86.8,98.5,92.6,93,100,87.4,95.2,activity at 10 µM (T-47D): 111%; activity at 10 µM (COLO205): 121%; activity at 10 µM (NCI-H226): 76.7%; activity at 10 µM (OVCAR-5): 112%; activity at 10 µM (SK-MEL-5): 84%; activity at 10 µM (UACC-62): 71.4%; activity at 10 µM (SF-539): 104%; activity at 10 µM (OVCAR-4): 89%; activity at 10 µM (NCI-H522): 65.9%; activity at 10 µM (HOP-62): 94.5%; activity at 10 µM (SR): 87.5%; activity at 10 µM (NCI/ADR-RES): 87.7%; activity at 10 µM (SW-620): 103%; activity at 10 µM (RPMI-8226): 74%; activity at 10 µM (RXF 393): 101%; activity at 10 µM (HCC-2998): 99.7%
